Reference: ChEMBL document CHEMBL4118126, “An orally available, brain-penetrant CAMKK2 inhibitor reduces food intake in rodent model” (Bioorg Med Chem Lett, 2018)
In brackets after ≈: the same amount, converted by molar mass.

What was measured:
[1] = Solubility of the compound in pH 7.4 phosphate buffer saline after 1 hr by chemiluminescence nitrogen detection method; format: physicochemical; details: phosphate buffered saline
Procedure, shortened: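 Kinetic solubility: 10 mM DMSO stock diluted 1:20 into 10 mM phosphate-buffered saline pH 7.4, equilibrated 1 h at RT, filtered, and filtrate quantified by calibrated flow-injection chemiluminescent nitrogen detection.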

[2] = target: Calcium/calmodulin-dependent protein kinase kinase 2 (Mus musculus, UniProt Q8C078); test: Inhibition of CAMKK2 in mouse N39 cells assessed as decrease in AMPKalpha phosphorylation at T172 preincubated for 80 mins followed by […] addition by ELISA; format: cell-based
Procedure, shortened: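 Mouse N39 cells seeded ~1000 cells/well, cultured overnight at 37°C, 5% CO2, then exposed to compound in DMSO for 80 min before ionomycin stimulation ([…] as added). Cells were lysed in extraction buffer for 30 min on ice, then diluted into ice-cold lysis buffer containing protease and phosphatase inhibitors for MSD read-out.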

[3] = target: Calcium/calmodulin-dependent protein kinase kinase 2 (Homo sapiens, UniProt Q96RR4); test: Inhibition of full-length human GST-tagged CAMKK2 using 5FAM-AKPKGNKDYHLQTCCGSLAYRRR-amide as substrate preincubated for 30 mins followed by substrate addition measured after 120 mins by fluorescence polarization assay
[4] = target: Glycogen synthase kinase-3 beta (Homo sapiens, UniProt P49841); test: Inhibition of GSK3beta (unknown origin)
[5] = target: Mitogen-activated protein kinase 8 (Homo sapiens, UniProt P45983); test: Inhibition of JNK1 (unknown origin)
[6] = target: Phosphatidylinositol 4,5-bisphosphate 3-kinase catalytic subunit gamma isoform (Homo sapiens, UniProt P48736); test: Inhibition of PI3Kgamma (unknown origin)
Insulin receptor = Insulin receptor (Homo sapiens, UniProt P06213); test: Inhibition of INSR (unknown origin); details: read-out: pIC50 (converted)
[7] = target: T1, Inhibitor of nuclear factor kappa-B kinase subunit alpha (Homo sapiens, UniProt O15111); test: Inhibition of IKK1 (unknown origin)
T1 sequence (O15111 whole entry): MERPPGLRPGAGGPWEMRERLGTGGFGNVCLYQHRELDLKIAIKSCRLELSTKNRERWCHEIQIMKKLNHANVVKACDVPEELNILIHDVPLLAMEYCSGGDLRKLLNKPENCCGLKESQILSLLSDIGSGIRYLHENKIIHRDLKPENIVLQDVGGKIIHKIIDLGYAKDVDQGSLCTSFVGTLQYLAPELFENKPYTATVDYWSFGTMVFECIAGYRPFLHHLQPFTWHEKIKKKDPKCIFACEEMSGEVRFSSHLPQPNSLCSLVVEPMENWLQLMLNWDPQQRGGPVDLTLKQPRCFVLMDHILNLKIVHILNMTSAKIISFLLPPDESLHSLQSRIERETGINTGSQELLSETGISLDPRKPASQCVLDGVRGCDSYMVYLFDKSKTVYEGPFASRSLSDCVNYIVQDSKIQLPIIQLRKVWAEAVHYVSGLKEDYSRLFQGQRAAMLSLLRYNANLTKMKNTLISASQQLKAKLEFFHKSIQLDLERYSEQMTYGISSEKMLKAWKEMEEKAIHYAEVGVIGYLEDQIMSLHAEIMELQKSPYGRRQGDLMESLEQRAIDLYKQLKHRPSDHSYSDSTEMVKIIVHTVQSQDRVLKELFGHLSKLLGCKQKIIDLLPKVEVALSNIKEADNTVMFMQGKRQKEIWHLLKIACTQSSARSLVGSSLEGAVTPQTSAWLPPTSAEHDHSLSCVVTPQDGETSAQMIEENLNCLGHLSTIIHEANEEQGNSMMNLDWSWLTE

Sequence of Insulin receptor (P06213 28-758 limits assumed): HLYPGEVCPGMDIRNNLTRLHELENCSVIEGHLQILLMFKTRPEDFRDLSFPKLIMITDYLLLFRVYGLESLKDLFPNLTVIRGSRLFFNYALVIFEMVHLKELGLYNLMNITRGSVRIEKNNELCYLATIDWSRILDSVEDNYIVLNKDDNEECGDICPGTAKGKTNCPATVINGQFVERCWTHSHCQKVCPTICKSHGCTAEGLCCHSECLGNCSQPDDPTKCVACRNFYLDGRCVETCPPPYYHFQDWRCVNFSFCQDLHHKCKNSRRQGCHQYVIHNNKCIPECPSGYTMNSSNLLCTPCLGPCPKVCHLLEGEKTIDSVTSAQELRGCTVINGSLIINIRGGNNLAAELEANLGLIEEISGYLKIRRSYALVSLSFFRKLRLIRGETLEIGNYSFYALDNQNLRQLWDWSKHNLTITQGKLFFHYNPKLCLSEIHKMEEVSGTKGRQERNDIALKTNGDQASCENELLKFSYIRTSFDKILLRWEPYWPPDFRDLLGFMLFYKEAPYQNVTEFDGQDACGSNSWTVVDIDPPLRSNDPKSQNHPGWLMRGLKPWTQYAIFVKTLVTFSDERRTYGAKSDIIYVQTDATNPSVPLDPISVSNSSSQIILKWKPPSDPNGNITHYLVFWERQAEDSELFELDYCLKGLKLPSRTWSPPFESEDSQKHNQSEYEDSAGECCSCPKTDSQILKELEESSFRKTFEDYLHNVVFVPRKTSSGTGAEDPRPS
Sequence of Insulin receptor (P06213 763-1382 limits assumed): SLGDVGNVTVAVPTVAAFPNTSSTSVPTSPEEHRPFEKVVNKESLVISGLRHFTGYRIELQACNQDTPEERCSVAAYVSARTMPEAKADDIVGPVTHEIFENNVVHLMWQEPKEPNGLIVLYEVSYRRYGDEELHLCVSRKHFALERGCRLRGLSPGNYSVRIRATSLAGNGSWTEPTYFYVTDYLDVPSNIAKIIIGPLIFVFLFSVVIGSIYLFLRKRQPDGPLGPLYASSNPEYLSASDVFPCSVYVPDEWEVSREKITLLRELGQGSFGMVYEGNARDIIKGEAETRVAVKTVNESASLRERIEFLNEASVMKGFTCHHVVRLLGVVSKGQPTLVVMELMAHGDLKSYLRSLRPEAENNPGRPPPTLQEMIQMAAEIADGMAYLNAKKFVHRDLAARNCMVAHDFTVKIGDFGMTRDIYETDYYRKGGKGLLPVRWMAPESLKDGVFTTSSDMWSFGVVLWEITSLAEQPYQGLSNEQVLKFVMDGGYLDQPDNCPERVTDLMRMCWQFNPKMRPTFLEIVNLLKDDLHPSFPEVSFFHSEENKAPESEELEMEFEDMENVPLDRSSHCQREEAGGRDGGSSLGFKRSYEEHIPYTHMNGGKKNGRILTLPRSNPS
Sequence of Mitogen-activated protein kinase 8 (P45983 whole entry, canonical isoform): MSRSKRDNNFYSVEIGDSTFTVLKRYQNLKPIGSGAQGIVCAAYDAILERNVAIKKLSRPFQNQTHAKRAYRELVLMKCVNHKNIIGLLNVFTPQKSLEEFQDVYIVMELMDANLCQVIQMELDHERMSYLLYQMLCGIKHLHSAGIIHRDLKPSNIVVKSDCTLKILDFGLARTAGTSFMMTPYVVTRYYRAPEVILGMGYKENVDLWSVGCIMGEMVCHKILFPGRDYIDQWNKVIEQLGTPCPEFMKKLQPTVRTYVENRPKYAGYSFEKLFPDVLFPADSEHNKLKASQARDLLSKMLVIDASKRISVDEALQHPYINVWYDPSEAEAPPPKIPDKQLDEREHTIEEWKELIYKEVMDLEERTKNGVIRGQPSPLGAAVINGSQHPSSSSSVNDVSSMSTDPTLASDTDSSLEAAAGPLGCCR
Sequence of Calcium/calmodulin-dependent protein kinase kinase 2 (Homo sapiens, UniProt Q96RR4) (Q96RR4 whole entry): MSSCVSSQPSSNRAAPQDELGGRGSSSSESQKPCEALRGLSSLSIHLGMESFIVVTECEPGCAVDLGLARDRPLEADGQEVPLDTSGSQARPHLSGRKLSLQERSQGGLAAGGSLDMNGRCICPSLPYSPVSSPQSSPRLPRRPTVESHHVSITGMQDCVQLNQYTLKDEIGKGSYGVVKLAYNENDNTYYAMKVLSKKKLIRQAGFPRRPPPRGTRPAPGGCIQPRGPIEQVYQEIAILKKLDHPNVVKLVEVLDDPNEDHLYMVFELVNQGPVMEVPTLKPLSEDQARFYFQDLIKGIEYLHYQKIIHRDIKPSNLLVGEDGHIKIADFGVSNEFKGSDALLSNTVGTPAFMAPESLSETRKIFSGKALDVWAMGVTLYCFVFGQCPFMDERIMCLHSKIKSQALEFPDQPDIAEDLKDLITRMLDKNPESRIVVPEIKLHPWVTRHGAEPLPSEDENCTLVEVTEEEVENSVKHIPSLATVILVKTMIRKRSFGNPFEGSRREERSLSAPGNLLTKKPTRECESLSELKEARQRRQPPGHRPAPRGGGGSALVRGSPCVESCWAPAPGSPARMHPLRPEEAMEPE
Sequence of Calcium/calmodulin-dependent protein kinase kinase 2 (Mus musculus, UniProt Q8C078) (Q8C078 whole entry): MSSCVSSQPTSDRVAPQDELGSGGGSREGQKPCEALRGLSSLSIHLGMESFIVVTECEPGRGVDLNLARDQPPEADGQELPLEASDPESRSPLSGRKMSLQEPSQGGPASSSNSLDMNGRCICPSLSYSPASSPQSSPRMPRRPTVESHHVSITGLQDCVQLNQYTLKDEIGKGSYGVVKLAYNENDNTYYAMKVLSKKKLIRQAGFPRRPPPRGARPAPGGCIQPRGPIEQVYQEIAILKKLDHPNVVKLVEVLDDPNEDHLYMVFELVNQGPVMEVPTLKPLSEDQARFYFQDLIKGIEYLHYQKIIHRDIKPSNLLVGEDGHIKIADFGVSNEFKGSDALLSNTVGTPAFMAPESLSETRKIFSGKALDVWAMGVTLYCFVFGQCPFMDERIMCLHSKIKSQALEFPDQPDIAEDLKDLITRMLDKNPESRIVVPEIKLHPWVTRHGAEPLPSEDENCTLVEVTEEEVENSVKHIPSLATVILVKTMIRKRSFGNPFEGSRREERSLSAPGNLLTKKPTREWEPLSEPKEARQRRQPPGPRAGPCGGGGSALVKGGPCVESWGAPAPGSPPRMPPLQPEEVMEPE
Sequence of Glycogen synthase kinase-3 beta (P49841 whole entry): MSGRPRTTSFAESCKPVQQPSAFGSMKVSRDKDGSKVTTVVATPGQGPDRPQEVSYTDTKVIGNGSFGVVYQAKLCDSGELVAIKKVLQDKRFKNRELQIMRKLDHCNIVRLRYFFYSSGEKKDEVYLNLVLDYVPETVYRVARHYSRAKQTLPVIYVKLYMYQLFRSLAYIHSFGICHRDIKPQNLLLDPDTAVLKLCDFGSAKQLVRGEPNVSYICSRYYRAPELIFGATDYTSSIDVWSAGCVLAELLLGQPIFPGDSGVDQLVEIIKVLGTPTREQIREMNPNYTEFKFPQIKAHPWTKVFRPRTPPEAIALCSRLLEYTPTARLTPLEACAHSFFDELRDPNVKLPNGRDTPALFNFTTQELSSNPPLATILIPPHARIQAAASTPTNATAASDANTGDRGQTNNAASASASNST
Sequence of Phosphatidylinositol 4,5-bisphosphate 3-kinase catalytic subunit gamma isoform (P48736 whole entry, canonical isoform): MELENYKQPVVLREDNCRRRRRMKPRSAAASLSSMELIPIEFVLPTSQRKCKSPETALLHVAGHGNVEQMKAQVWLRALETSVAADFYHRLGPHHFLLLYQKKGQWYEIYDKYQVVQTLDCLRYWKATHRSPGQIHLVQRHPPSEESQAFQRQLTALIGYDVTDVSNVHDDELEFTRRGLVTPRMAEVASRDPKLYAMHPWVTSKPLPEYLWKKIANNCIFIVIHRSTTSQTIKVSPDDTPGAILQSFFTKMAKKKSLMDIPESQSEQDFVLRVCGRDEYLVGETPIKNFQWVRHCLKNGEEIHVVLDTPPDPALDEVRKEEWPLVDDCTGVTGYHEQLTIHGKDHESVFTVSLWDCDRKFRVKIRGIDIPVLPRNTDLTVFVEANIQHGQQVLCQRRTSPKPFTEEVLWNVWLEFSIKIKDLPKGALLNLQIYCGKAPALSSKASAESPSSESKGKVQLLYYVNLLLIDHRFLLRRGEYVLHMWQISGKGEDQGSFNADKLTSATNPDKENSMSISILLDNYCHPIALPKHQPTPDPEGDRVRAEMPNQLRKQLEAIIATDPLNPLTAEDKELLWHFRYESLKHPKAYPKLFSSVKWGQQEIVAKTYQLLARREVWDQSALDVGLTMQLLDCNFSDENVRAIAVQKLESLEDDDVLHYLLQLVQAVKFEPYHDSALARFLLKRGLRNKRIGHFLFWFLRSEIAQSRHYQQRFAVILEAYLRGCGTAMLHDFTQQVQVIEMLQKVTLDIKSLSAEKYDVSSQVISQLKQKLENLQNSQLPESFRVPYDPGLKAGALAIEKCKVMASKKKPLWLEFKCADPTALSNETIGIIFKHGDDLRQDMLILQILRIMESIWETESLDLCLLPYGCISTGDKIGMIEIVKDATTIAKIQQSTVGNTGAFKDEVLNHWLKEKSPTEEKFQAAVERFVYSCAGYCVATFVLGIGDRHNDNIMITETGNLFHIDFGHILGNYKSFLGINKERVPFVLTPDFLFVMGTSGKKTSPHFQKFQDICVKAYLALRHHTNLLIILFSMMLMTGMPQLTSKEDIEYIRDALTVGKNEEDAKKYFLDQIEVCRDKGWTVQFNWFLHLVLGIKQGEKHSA

SMILES | solubility at 1 h [1] [µM] | IC50 [2] [nM] | IC50 [3] [nM] | IC50 [4] [nM] | IC50 [5] [nM] | IC50 [6] [nM] | IC50 (Insulin receptor) [nM] | IC50 [7] [nM]
CS(=O)(=O)c1cccc(-c2cnc3[nH]cc(-c4ccc(C(N)=O)cc4)c3c2)c1 | > 115 |  |  |  |  |  |  | 
NC(=O)c1ccc(-c2c[nH]c3ncc(-c4ccccc4OC(F)(F)F)cc23)cc1C1CCCC1 | 2 (≈ 0.931 µg/mL) | > 10000 |  |  |  |  |  | 
N#Cc1ccc2c(-c3ccc(C(N)=O)c(C4CCCC4)c3)c[nH]c2n1 | 7 (≈ 2.31 µg/mL) |  | 1260 to 10000 |  |  |  |  | 
NC(=O)c1ccc(-c2ccnc(Nc3cc(-c4ccccc4)ccc3F)n2)cc1 | 3 (≈ 1.15 µg/mL) | 7940 | 20 | 2510 | > 10000 | > 10000 |  | 
O=C(O)c1ccc(-c2c[nH]c3ncccc23)cc1C1CCCC1 | > 290 | 3980 |  |  |  |  |  | 
Cc1ccc2c(-c3ccc(C(=O)O)c(C4CCCC4)c3)c[nH]c2n1 | > 279 | > 10000 |  |  |  |  |  | 
CC(C)c1cc(-c2c[nH]c3nc(C#N)ccc23)ccc1C(N)=O | 14 (≈ 4.26 µg/mL) |  | 1260 to 10000 |  |  |  |  | 
Cc1cc(CN2CCOCC2)ccc1-c1cc2c(-c3ccc(C(N)=O)cc3)ccnc2[nH]1 | 18 (≈ 7.68 µg/mL) | 2000 | 7.94 to 25.1 |  | 631 |  | 3980 | 126
O=C(O)c1ccc(-c2ccnc(Nc3cccc(-c4ccccc4)c3)n2)cc1 | 14 (≈ 5.14 µg/mL) | 7940 | 7.94 to 100 | 398 | 398 | 12.6 |  | 
NC(=O)c1ccc(-c2c[nH]c3ncc(-c4ccccc4Oc4ccccc4)cc23)cc1C1CCCC1 | 52 (≈ 24.6 µg/mL) | > 10000 |  |  |  |  |  | 
CS(=O)(=O)c1cccc(-c2cnc3[nH]cc(-c4ccc(C(=O)O)cc4)c3c2)c1 | 177 (≈ 69.5 µg/mL) |  |  |  |  |  |  | 
CS(=O)(=O)Nc1cccc(-c2cc3c(-c4ccc(C(N)=O)cc4)ccnc3[nH]2)c1 | 13 (≈ 5.28 µg/mL) | 3160 | 3.16 to 12.6 |  | 200 |  | 1260 | 158
NC(=O)c1ccc(-c2c[nH]c3ncc(-c4ccccc4Oc4ccccc4)cc23)cc1 | 9 (≈ 3.65 µg/mL) |  |  |  |  |  |  | 
Cc1ccc(OCCN2CCOCC2)cc1-c1cc2c(-c3ccc(C(N)=O)cc3)ccnc2[nH]1 | 17 (≈ 7.76 µg/mL) |  | 2 to 31.6 |  | 158 |  | 3980 | 200
N#CCc1ccccc1-c1cnc2[nH]cc(-c3ccc(C(N)=O)c(C4CCCC4)c3)c2c1 | 96 (≈ 40.4 µg/mL) |  |  |  |  |  |  | 
Cc1c(OCCN2CCOCC2)cccc1-c1cc2c(-c3ccc(C(N)=O)cc3)ccnc2[nH]1 | 17 (≈ 7.76 µg/mL) | 251 | 2 to 15.8 |  | 251 |  | 3160 | 158
CC(C)c1cc(-c2c[nH]c3nc(C#N)ccc23)ccc1C(=O)O | > 172 | 6310 |  |  |  |  |  | 
CN(C)c1ccccc1-c1cnc2[nH]cc(-c3ccc(C(N)=O)c(C4CCCC4)c3)c2c1 | 2 (≈ 0.849 µg/mL) | > 10000 |  |  |  |  |  | 
CN(C)Cc1cccc(-c2cc3c(-c4ccc(C(N)=O)cc4)ccnc3[nH]2)c1 | 56 (≈ 20.7 µg/mL) | 126 | 3.98 to 31.6 |  | 631 |  | 631 | 79.4
COc1ccccc1-c1cc2c(-c3ccc(C(N)=O)cc3)ccnc2[nH]1 | 16 (≈ 5.49 µg/mL) | 794 | 3.16 to 20 |  | 158 |  | 1580 | 158
COc1ccccc1-c1cnc2[nH]cc(-c3ccc(C(N)=O)c(C4CCCC4)c3)c2c1 | 1 (≈ 0.412 µg/mL) | > 10000 |  |  |  |  |  | 
CC(C)c1cc(-c2c[nH]c3ncc(-c4ccccc4)cc23)ccc1C(=O)O | > 439 | 1260 |  |  |  |  |  | 
N#Cc1ccc2c(-c3ccc(C(=O)O)cc3)c[nH]c2n1 | 235 (≈ 61.9 µg/mL) |  | 2510 to 10000 |  |  |  |  | 
CC(C)Oc1ccccc1-c1cnc2[nH]cc(-c3ccc(C(N)=O)c(C4CCCC4)c3)c2c1 |  | > 10000 |  |  |  |  |  | 
